This data set relates to MS2 coat protein. As to the kind of experiment: apparent Kd, MS2 coat protein; higher = weaker binding; RNA-MaP array; FMN 200 µM where present. The method, boiled down: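 Designs were transcribed by stalled E. coli RNA polymerase on Illumina sequencing-chip clusters. They were titrated with SNAP-549-labelled MS2 coat protein from 0.7 or 1.5 nM, doubling to 3 µM, in 100 mM Tris-HCl pH 7.5, 80 mM KCl, 4 mM MgCl2, BSA, DTT, yeast tRNA and Tween-20, without and then with constant ligand. The apparent Kd is the median of filtered per-cluster fits after normalisation of green signal to red-channel RNA signal and control-cluster median Fmax.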

The mark [1] stands for this setting: designed as: OFF switch for flavin mononucleotide, no ligand.
The mark [2] stands for this setting: ligand present: flavin mononucleotide, designed as: OFF switch for flavin mononucleotide.
[3] abbreviates: designed as: ON switch for flavin mononucleotide, no ligand.
Setting [4] is: ligand present: flavin mononucleotide, designed as: ON switch for flavin mononucleotide.

As a reminder, the apparent Kd is a dissociation constant that holds for the conditions of the assay.

Take “AUAAGCUCGUCAGGAUAUGCGACACUGUUUCGGCAGUGUGGUAUGAUCACAUGAGGAUCACCCAUGUAGAAGGGACGAGCUUAU”: the “apparent Kd” value under setting [1] was determined as 6.09 nM and the “apparent Kd” value under setting [2] was found to be 11.7 nM.
Turning to “CCUUUGAAGAUCCUGGUUUUCGACAUGAGGAUCACCCAUGUGCAGGAUAUCGUGCCGGUGCUGUGCGAGAAGGGCAGUCUCAGC”, the “apparent Kd” value is 15.1 nM under setting [1] and 17.9 nM under setting [2].
As to “GGGUACAUCGGAGGAUAUCAUGUAAAUACAUGAGGAUCACCCAUGUCGAUGGAGACAUCGGAGAUUGAGAAGGCCGAUGAACCG”, the “apparent Kd” value worked out at 165 nM under setting [3] and 8.52 nM under setting [4].
Take “CCGGCGUCAGGAUAUCCAAUAUAUGACAUGAGGAUCACCCAUGUUUCCACUCGUACCUCCGGAGAAGGGACGAAUA”: the “apparent Kd” value under setting [1] turned out to be 28.1 nM and the “apparent Kd” value under setting [2] is 24.5 nM.
In the same order, the values of “CAGGUAGACUGAGGAUAUACAAAGACCUAGUUUAUCUAGGUCAAAAUCACAUGAGGAUCACCCAUGUAGAAGGCAGUCUGCCUG” are 15.7 nM and 26 nM.
For the sequence “UAAUUAUUUGUGGUAAUACACUAUGAGGAUAUCAAGGAAUAUAACAUGAGGAUCACCCAUGUGAAUGAGAAGGCAUUAUUUAUA”, the “apparent Kd” value turned out to be 14.9 nM under setting [3] and 9.81 nM under setting [4].
For the sequence “GUGGUGCGUAUACGUGGAUGUACAUGAGGAUCACCCAUGUAAGAGGAUAUGCGGAUACUAGCUCAGCAGAAGGCUUACAAAUGA”, the “apparent Kd” value runs as follows: under setting [1], 23.1 nM; under setting [2], 92.1 nM.
The corresponding values for “UGGUACAUGAGGAUCACCCAUGUAAGAGCCCUCAUGCGAUGUAGAAGGAUAAUGCGAGUAGUGCUAUAGGAUAUACAUGAGUUU” are 225 nM and 207 nM.
The corresponding values for “UCGCUGCGAGGAUAUACGUUCGCGCGCUUUCGUUUGCGCGUACAUGAGGAUCACCCAUGUAGAAGGCGCGCUGC” are 16.4 nM and 15.5 nM.
On to “UGGUACUAGGGAGGAUAUGGGAAGAUACAUGAGGAUCACCCAUGUUUAAGAAUGCCGAGAGGCAAAUAGAAGGCCCUAGUACCU”, for which the “apparent Kd” value runs as follows: under setting [3], 658 nM; under setting [4], 85.4 nM.
For the sequence “AACUAAGUAUUAAUGGUGUCUGACAGAAGGCAAUAGAAUGAGACCGACAUGAGGAUCACCCAUGUUGAGGAUAUGUCUUGCUAC”, the “apparent Kd” value amounted to 6.44 nM under setting [1] and 6.73 nM under setting [2].
Turning to “AAGGAGUCAGGAUAUGCUGCUCGUCACUUGCGUGAUGAGUAGCAGAAGGGACAUGAGGAUCACCCAUGUAAAAA”, the “apparent Kd” value under setting [1] was determined as 56.9 nM and the “apparent Kd” value under setting [2] is 55.8 nM.
Regarding “CGAUAGGACAGAGGAUAUACACAUGAGGAUCACCCAUGUGAUUACAAUUCUUAAGAUUCAAACAUGUAGAAGGCUGUCCUAUCG”, the “apparent Kd” value by setting is: under setting [1], 9.25 nM; under setting [2], 17.4 nM.
In the same order, the values of “AGGAGAAAUGUAGGAUAUGGGCGUAUAUAUGGGCAAAGCGCAUAUAUACGCCCAGAAGGACAUGAGGAUCACCCAUGUUUCCCU” are 12.7 nM and 12.9 nM.
For “AGGUAAGAGUUAAUUGUGACGGUGAGAAGGCAAAUGGUUGUGAUUAACAUGAGGAUCACCCAUGUUGAGGAUAUCACCACCAUC”, the “apparent Kd” value under setting [1] came to 29.5 nM and the “apparent Kd” value under setting [2] was found to be 137 nM.
In the same order, the values of “CUUUAUGUUGAGGAUAUGCACCAGCUCACUGACGCAGAAGGCGACACAUGAGGAUCACCCAUGUCAGUUCGCGU” are 17.6 nM and 17.8 nM.
As to “UAGUGAUUGCAAGGAUAUGCUUGUGUUUUAUUUUUUUUAAUAUCUAACAUGAGGAUCACCCAUGUGCAGAAGGUGCUUGAUUUG”, the “apparent Kd” value was 47.8 nM under setting [3] and 48.8 nM under setting [4].
In the case of “CGGCAAAGGAAGGAUAUGCUAGACGAAAGUCUAGCAGAAGGUCCUACAUGAGGAUCACCCAUGUGUCCUAGCCG”, the “apparent Kd” value runs as follows: under setting [1], 45.4 nM; under setting [2], 55.1 nM.
In the case of “AGCCUGAGUCGAGGAUAUUAUGGAUCAAUUAAUACAUGAGGAUCACCCAUGUAAUUAAUUUAACAUGAGAAGGUGACUCAGGCA”, the “apparent Kd” value came to 11.3 nM under setting [3] and 12.9 nM under setting [4].
In the case of “CUAAUGUGAGGAUAUGGUGUUGAUCACAGGAAGGAGAUUCUCCAGAAGGCACAUGAGGAUCACCCAUGUAGUGA”, the “apparent Kd” value stood at 163 nM under setting [1] and 142 nM under setting [2].
Regarding “GGCGGAGACGUUAACAUGAGGAUCACCCAUGUCGAAGGAGAUGAGGAUAUCGUAUACGAUGUAUAUGAGAAGGCAUGGUCUGCC”, the “apparent Kd” value came to 32.8 nM under setting [3] and 11.3 nM under setting [4].
On to “CCUCUGUUAGGAUAUCUUUUGUUCGCCGUAGGUCGGAUCAUGGAGAAGGGACAUGAGGAUCACCCAUGUUUACC”, for which the “apparent Kd” value runs as follows: under setting [1], 29.7 nM; under setting [2], 56.2 nM.
With “UCAGGAGUCACAGGAUAUCCGGCGUAGCACACAGGAGAAGGGUGAUCACGAGCACAUGAGGAUCACCCAUGUGACAUUUGUGAG”, the “apparent Kd” value is, setting by setting: under setting [3], 40.4 nM; under setting [4], 50.7 nM.
“UGUCGGAGCAGAGGAUAUACAUGAGGAUCACCCAUGUAAUAAAGUGAAGCCUGAAAACAGGCAAUGUAGAAGGCUGCUCCGACA”: the “apparent Kd” value under setting [1] is 11.5 nM and the “apparent Kd” value under setting [2] turned out to be 85 nM.

The record behind these values is the EternaBench riboswitch data.
